Assay [1] has as its system Musca domestica. Put plainly: Toxicity to Musca domestica (house fly) assessed as mortality at 6.25 ug/fly measured after 24 hr. The class given is functional. The method, boiled down: (§1)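 Insecticide-susceptible adult female Musca (~25 mg) received PPP (2.5 µg/fly in 0.5 µL acetone, abdominal ventrum), then 90 min at room temperature. The compound (active ingredient) was given by intrathoracic injection in 0.22 µL water or 25-50% Me2SO/water. Mortality was scored at 0.5, 1.0, 1.5, 2.5 and 24 h.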

In assay [2] the target is T1, Muscarinic acetylcholine receptor DM1 (Drosophila melanogaster, UniProt P16395). Description: Displacement of [3H]QNB from Drosophila melanogaster mAChR by scintillation counting.
Assay [3] concerns Musca domestica. Description: Toxicity to Musca domestica (house fly) assessed as mortality at 6.25 ug/fly measured after 0.5 hr. The class given is functional. Summed up: as §1
Assay [4] concerns Musca domestica. Description: Toxicity to Musca domestica (house fly) assessed as mortality at 6.25 ug/fly measured after 2.5 hr. It counts as functional. The method, boiled down: as §1
The test system of assay [5] is Musca domestica. Description: Toxicity to Musca domestica (house fly) assessed as mortality at 6.25 ug/fly measured after 1 hr. It counts as functional. The method, boiled down:
as §1

Assay [6] deals with T1, Muscarinic acetylcholine receptor DM1. Description: Displacement of [3H]AF-DX 384 from Drosophila melanogaster mAChR by scintillation counting.
The subject of assay [7] is Musca domestica. Put plainly: Toxicity to Musca domestica (house fly) assessed as mortality at 6.25 ug/fly measured after 1.5 hr. The class given is functional. Summed up:
as §1

The subject of assay [8] is Musca domestica. Description: Toxicity to Musca domestica (house fly) assessed as mortality at 25 ug/fly measured after 2.5 hr. The class given is functional. Summed up:
as §1

Assay [9] concerns Musca domestica. Put plainly: Toxicity to Musca domestica (house fly) assessed as mortality at 7.5 ug/fly measured after 24 hr. It counts as functional. Summed up:
as §1

For assay [10], the system named is Musca domestica. Description: Toxicity to Musca domestica (house fly) assessed as mortality at 25 ug/fly measured after 24 hr. The class given is functional. The method, boiled down: as §1
The subject of assay [11] is Musca domestica. Put plainly: Toxicity to Musca domestica (house fly) assessed as mortality at 75 ug/fly measured after 0.5 hr. It counts as functional. Summed up:
as §1

Assay [12] relates to Musca domestica. Description: Toxicity to Musca domestica (house fly) assessed as mortality at 25 ug/fly measured after 1.5 hr. The class given is functional. Summed up:
as §1

The test system of assay [13] is Musca domestica. Description: Toxicity to Musca domestica (house fly) assessed as mortality at 7.5 ug/fly measured after 0.5 hr. It counts as functional. The method, boiled down:
as §1

Assay [14] deals with Musca domestica. Put plainly: Toxicity to Musca domestica (house fly) assessed as mortality at 25 ug/fly measured after 0.5 hr. It counts as functional. Summed up:
as §1

Assay [15] relates to Musca domestica. Put plainly: Toxicity to Musca domestica (house fly) assessed as mortality at 75 ug/fly measured after 24 hr. The class given is functional. Summed up: as §1
Assay [16] has as its system Musca domestica. Description: Ex vivo inhibition of [3H]QNB binding in brain of Musca domestica (house fly) at 25 ug/fly measured after 24 hr. It counts as functional. Summed up:
(§2)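 Adult female houseflies pretreated with PPP (2.5 µg/fly, topical in acetone, 90 min), then dosed by intrathoracic injection in 0.22 µL water or 25-50% Me2SO/water. Heads were taken 0.5 or 24 h later and homogenized (50 per batch) in 50 mM sodium phosphate pH 7.4. Filtrate (~800 µg protein) was bound with 0.5 nM [3H]QNB, 60 min, 25 °C. Values are relative to vehicle-treated flies; 6−8 measurements over two experiments.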

Assay [17] deals with Musca domestica. Description: Ex vivo inhibition of [3H]QNB binding in brain of Musca domestica (house fly) at 75 ug/fly measured after 0.5 hr. The class given is functional. The method, boiled down:
as §2

For assay [18], the system named is Musca domestica. Description: Toxicity to Musca domestica (house fly) assessed as mortality at 75 ug/fly measured after 2.5 hr. It counts as functional. Summed up:
as §1

The subject of assay [19] is Musca domestica. Put plainly: Toxicity to Musca domestica (house fly) assessed as mortality at 75 ug/fly measured after 1.5 hr. It counts as functional. Summed up: as §1
In assay [20] the test system is Musca domestica. Put plainly: Ex vivo inhibition of [3H]QNB binding in brain of Musca domestica (house fly) at 25 ug/fly measured after 0.5 hr. The class given is functional. The method, boiled down:
as §2

The subject of assay [21] is Musca domestica. Put plainly: Toxicity to Musca domestica (house fly) assessed as mortality at 25 ug/fly measured after 1 hr. It counts as functional. The method, boiled down:
as §1

Assay [22] deals with Musca domestica. Description: Ex vivo inhibition of [3H]QNB binding in brain of Musca domestica (house fly) at 75 ug/fly measured after 24 hr. It counts as functional. Summed up:
as §2

For assay [23], the system named is Musca domestica. Put plainly: Toxicity to Musca domestica (house fly) assessed as mortality at 7.5 ug/fly measured after 2.5 hr. It counts as functional. The method, boiled down: as §1
Assay [24] concerns Musca domestica. Put plainly: Toxicity to Musca domestica (house fly) assessed as mortality at 7.5 ug/fly measured after 1.5 hr. It counts as functional. The method, boiled down:
as §1

The subject of assay [25] is Musca domestica. Put plainly: Toxicity to Musca domestica (house fly) assessed as mortality at 7.5 ug/fly measured after 1 hr. It counts as functional. Summed up:
as §1

The subject of assay [26] is Musca domestica. Description: Toxicity to Musca domestica (house fly) assessed as mortality at 75 ug/fly measured after 1 hr. It counts as functional. The method, boiled down:
as §1

The test system of assay [27] is Musca domestica. Description: Ex vivo inhibition of [3H]QNB binding in brain of Musca domestica (house fly) at 7.5 ug/fly measured after 0.5 hr. It counts as functional. Summed up: as §2
For assay [28], the system named is Musca domestica. Description: Ex vivo inhibition of [3H]QNB binding in brain of Musca domestica (house fly) at 7.5 ug/fly measured after 24 hr. The class given is functional. Summed up:
as §2

Molecules are shown by their SMILES.

As usually defined, the Ki is the equilibrium dissociation constant of an inhibitor or competing ligand from its target. A low value points to higher affinity.

T1 sequence (P16395 whole entry): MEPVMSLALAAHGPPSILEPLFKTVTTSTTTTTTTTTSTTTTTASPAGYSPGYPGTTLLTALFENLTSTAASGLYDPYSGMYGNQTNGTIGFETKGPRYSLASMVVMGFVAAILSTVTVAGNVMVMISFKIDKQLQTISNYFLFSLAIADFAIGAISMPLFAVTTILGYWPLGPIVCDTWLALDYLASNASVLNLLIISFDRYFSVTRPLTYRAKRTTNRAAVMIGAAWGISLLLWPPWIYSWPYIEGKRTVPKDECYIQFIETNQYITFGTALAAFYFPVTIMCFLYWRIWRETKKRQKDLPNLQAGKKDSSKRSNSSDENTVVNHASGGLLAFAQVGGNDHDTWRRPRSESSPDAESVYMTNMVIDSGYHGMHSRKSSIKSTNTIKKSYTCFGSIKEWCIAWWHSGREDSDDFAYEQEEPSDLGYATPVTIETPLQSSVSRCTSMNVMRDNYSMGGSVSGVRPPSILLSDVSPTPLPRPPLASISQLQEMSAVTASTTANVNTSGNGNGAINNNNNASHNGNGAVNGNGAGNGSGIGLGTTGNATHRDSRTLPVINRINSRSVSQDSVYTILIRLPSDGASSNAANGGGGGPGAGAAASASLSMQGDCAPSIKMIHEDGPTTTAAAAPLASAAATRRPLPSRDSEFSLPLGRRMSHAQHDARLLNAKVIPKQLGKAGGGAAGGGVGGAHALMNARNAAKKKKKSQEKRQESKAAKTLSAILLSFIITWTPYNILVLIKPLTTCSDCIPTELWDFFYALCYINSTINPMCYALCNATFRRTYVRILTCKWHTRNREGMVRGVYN

On to `CCN(CC)CC1CCCCN1CC(=O)N1c2ccccc2C(=O)Nc2cccnc21` (stereo unspecified) [OTENZEPAD], for which the Activity in [1] worked out at 3%; in assay [3], 17%; in [4], 10%; in assay [5], 10%; in assay [7] it was 10%. Further, the Ki in assay [2] came to 1220 nM; in assay [6], 1380 nM.

With `C[C@H](C1=C(CCN(C)C)Cc2ccccc21)c1ccccn1`, the Activity in assay [8] is recorded as 17%; in [9] it was 0%; in assay [10], 3%; in [11], 100%; in assay [12], 40%; in assay [13], 10%. Further, the Activity in [14] amounted to 100%; in [15], 23%; in [18], 97%; in assay [19], 100%; in assay [21] it was 70%; in assay [23], 0%. Also, the Activity in assay [24] is reported as 0%; in assay [25], 0%; in assay [26] it was 100%. The Ki in [2] stood at 510 nM; in [6] it was 660 nM. The “inhibition (INH)” value stood at 0% in assay [16], 81% in [17], 41% in assay [20] and 28% in [22].

With `CCCN(CCC)CC1CCCCN1CCNC(=O)N1c2ccccc2C(=O)Nc2cccnc21` (stereo unspecified), the Activity in assay [1] worked out at 3%; in assay [3], 30%; in assay [4], 3%; in assay [5], 3%; in [7] it was 3%. The Ki in [2] was determined as 4.8 nM; in [6], 6.1 nM.

As for `C[N+]1(C)CCC(OC(=O)C(c2ccccc2)c2ccccc2)CC1.[I-]` [4-DAMP], the Activity is reported as 20% in [8]; 7% in assay [9]; 10% in assay [10]; 100% in assay [11]; 40% in assay [12]; 10% in [13]. In addition, the Activity in assay [14] was found to be 60%; in [15], 33%; in [18], 60%; in [19], 57%; in assay [21], 47%; in [23], 3%. In addition, the Activity in assay [24] is on record as 7%; in assay [25], 10%; in assay [26], 67%. Besides, the “inhibition (INH)” value in assay [27] is listed as 79%; in [16], 59%; in assay [28], 49%; in assay [20], 92%. Further, the Ki in [2] was determined as 15 nM; in assay [6], 18 nM.

(Values after ChEMBL document CHEMBL3046823, “Insect muscarinic acetylcholine receptor: pharmacological and toxicological profiles of antagonists and agonists” (J Agric Food Chem, 2007).)
